Measurements published in the M2OR odorant receptor database.

Experiments:
Conditions in all cases: stereoisomer not certain
[1] = target: T1, UniProt Q8VGL0
T1 sequence (whole entry): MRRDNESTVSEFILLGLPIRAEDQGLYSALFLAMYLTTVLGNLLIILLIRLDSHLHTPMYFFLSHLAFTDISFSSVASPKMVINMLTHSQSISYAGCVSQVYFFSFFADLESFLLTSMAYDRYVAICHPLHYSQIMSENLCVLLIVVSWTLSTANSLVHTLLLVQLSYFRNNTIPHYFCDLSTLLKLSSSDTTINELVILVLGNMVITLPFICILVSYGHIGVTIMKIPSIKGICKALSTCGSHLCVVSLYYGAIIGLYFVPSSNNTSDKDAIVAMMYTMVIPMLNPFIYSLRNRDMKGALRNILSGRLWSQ
How it was run: (§1)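 Whether a receptor–molecule pair is responsive (active) rests on the original authors' judgment that its measured signal was statistically different from baseline. Pairs without that judgment are non-responsive (inactive). Sources used varied assay methods, commonly transient luciferase assays in mammalian cell lines.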

[2] = target: T2, UniProt Q8VGU3
T2 sequence (whole entry): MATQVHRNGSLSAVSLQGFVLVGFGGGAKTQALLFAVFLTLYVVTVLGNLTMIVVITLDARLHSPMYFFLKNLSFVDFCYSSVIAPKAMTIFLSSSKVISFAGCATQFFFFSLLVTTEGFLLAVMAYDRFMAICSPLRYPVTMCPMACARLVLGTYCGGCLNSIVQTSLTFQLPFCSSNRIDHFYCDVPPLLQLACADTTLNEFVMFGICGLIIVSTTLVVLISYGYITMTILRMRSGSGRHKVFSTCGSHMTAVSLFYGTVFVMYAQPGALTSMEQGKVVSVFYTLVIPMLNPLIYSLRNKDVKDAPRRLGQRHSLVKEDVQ
How it was run: as §1

[3] = target: T3, UniProt Q8VGV7
T3 sequence (whole entry): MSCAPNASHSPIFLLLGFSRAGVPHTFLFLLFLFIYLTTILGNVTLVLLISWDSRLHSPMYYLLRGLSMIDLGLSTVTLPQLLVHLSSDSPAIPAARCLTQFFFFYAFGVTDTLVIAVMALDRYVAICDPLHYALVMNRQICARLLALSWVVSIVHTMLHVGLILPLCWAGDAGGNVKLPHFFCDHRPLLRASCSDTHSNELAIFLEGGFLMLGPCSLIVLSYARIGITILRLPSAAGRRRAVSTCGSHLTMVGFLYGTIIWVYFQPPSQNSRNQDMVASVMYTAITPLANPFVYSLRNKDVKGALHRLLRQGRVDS
How it was run: as §1

[4] = target: T4, UniProt Q8VGX3
T4 sequence (whole entry): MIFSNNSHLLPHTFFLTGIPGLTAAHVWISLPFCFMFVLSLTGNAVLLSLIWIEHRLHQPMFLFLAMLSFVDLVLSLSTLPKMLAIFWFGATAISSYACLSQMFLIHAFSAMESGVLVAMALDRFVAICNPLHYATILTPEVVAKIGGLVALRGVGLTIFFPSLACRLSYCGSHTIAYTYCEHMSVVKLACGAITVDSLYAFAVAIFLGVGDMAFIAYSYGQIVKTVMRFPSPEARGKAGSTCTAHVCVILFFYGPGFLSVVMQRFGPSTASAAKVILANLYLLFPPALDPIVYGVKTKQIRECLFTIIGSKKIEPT
How it was run: as §1

[5] = target: T5, UniProt Q8VGX5
T5 sequence (whole entry): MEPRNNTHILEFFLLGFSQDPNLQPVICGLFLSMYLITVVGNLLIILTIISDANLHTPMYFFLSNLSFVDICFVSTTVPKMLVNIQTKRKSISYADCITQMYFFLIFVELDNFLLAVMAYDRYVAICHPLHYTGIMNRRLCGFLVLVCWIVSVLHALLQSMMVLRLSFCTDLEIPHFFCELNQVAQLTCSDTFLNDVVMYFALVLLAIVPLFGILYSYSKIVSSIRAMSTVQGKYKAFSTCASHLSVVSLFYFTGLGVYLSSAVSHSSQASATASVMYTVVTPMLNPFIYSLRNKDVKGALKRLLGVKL
How it was run: as §1

[6] = target: T6, UniProt Q8VGZ2
T6 sequence (whole entry): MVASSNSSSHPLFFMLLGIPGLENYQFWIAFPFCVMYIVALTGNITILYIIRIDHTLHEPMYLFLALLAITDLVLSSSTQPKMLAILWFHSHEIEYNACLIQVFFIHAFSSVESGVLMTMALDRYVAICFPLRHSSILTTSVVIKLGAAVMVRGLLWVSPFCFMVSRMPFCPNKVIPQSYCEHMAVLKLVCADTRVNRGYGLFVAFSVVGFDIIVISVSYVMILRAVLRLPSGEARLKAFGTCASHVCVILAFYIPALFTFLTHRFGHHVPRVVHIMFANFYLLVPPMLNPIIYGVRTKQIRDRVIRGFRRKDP
How it was run: as §1

[7] = target: T7, UniProt Q8VGZ7
T7 sequence (whole entry): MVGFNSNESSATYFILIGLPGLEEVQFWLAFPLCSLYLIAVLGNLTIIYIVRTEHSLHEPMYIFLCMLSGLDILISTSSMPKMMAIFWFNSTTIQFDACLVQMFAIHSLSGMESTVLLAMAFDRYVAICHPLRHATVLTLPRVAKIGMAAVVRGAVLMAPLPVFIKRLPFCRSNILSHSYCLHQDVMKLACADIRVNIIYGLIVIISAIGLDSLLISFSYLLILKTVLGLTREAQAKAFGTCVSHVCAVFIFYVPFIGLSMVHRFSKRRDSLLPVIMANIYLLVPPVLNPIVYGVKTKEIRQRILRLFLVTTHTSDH
How it was run: as §1

[8] = target: T8, UniProt Q8VH16
T8 sequence (whole entry): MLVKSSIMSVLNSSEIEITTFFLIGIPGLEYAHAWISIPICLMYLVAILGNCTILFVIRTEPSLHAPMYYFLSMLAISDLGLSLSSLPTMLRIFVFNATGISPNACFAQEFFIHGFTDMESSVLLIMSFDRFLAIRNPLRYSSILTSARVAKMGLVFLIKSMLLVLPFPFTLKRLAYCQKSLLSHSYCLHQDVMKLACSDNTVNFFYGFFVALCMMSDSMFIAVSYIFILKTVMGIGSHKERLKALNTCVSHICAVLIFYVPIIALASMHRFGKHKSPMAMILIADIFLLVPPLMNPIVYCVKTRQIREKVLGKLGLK
How it was run: as §1

[9] = target: T9, UniProt Q8VH20
T9 sequence (whole entry): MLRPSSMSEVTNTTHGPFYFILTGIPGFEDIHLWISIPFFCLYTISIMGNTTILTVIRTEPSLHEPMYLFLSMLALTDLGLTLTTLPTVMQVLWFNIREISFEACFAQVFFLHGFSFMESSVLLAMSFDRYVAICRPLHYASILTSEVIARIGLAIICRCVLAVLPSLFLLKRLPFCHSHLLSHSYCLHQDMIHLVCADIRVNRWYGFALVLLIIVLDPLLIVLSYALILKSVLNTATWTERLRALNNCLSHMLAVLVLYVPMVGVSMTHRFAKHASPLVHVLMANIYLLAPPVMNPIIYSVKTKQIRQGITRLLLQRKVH
How it was run: as §1

Measured: odorant receptor agonist call;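 also: active if original authors judged signal statistically different from baseline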

CC(C=O)Cc1ccc2c(c1)OCO2 (stereo not given)
active: [5]
inactive: all other assays above

O=Cc1ccccc1
inactive: all assays above

CCCCCCC(Br)C(=O)O (stereo not given)
active: [9]
inactive: all other assays above

CCCCC(Br)C(=O)O (stereo not given)
active: [9]
inactive: all other assays above

CSSC
inactive: all assays above
